Results taken from ChEMBL document CHEMBL3351273, “NRPS substrate promiscuity leads to more potent antitubercular sansanmycin analogues” (2014).
In brackets after ≈: the same amount, converted by molar mass.

How the values were obtained:
Format in all cases: functional
[1] = system: Mycobacterium tuberculosis; assay: Antibacterial activity against Mycobacterium tuberculosis H37Rv after 5 days by microplate Alamar Blue assay; settings: 120 h
Method in brief: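 M. tuberculosis H37Rv grown in 7H9; final inoculum 2 × 10^6 cfu/mL. Samples from 20 mg/mL DMSO stocks, 2-fold diluted in 7H9 without Tween 80, tested in triplicate at 37 °C. From day 5, Alamar Blue plus 5% Tween 80 went to a control well; whole plate dosed once bacteria-only well turned pink. Read visually 24 h later; MIC = lowest concentration preventing colour change.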

[2] = system: Pseudomonas aeruginosa; assay: Antibacterial activity against Pseudomonas aeruginosa 11 after 24 hrs by microdilution test; settings: Pseudomonas aeruginosa, 11, 24 h
Method in brief: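 CLSI broth microdilution; P. aeruginosa 11 grown in Mueller-Hinton broth, final inoculum 10^6 cells/mL. Samples from 20 mg/mL DMSO stocks, serially diluted, run in triplicate; sansanmycin A as positive control. Incubated 37 °C for 24 h, growth read by eye; MIC = lowest concentration completely inhibiting growth.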

[3] = system: Mycobacterium tuberculosis; assay: Ratio of sansanmycin A MIC to compound MIC for Mycobacterium tuberculosis H37Rv after 5 days by microplate Alamar Blue assay

| Structure (SMILES) | MIC [1] [µg/mL] | MIC [2] [µg/mL] | Ratio [3] |
| --- | --- | --- | --- |
| C[C@@H]([C@H](NC(=O)[C@H](CC[S+](C)[O-])NC(=O)N[C@@H](Cc1c[nH]c2ccccc12)C(=O)O)C(=O)N/C=C1/C[C@@H](O)[C@H](n2ccc(=O)[nH]c2=O)O1)N(C)C(=O)[C@@H](N)Cc1cccc(O)c1 (stereo partly drawn) | > 32 | 16 (≈ 18.2 µM) |  |
| CSCC[C@H](NC(=O)N[C@@H](Cc1c[nH]c2ccccc12)C(=O)O)C(=O)N[C@H](C(=O)N/C=C1/C[C@@H](O)[C@H](n2ccc(=O)[nH]c2=O)O1)[C@H](C)N(C)C(=O)C1Cc2cccc(O)c2CN1 (stereo partly drawn) | > 32 | > 64 |  |
| CSCC[C@H](NC(=O)N[C@@H](Cc1c[nH]c2ccccc12)C(=O)O)C(=O)N[C@H](C(=O)N/C=C1/C[C@@H](O)[C@H](n2ccc(=O)[nH]c2=O)O1)[C@H](C)N(C)C(=O)C1Cc2cc(O)ccc2CN1 (stereo partly drawn) | 8 (≈ 9.13 µM) | > 64 |  |
| C[C@@H]([C@H](NC(=O)[C@H](Cc1ccccc1)NC(=O)N[C@@H](Cc1c[nH]c2ccccc12)C(=O)O)C(=O)N/C=C1/C[C@@H](O)[C@H](n2ccc(=O)[nH]c2=O)O1)N(C)C(=O)C1Cc2cccc(O)c2CN1 (stereo partly drawn) | 16 (≈ 17.9 µM) | 32 (≈ 35.9 µM) |  |
| C[C@@H]([C@H](NC(=O)[C@H](Cc1ccccc1)NC(=O)N[C@@H](Cc1c[nH]c2ccccc12)C(=O)O)C(=O)N/C=C1/C[C@@H](O)[C@H](n2ccc(=O)[nH]c2=O)O1)N(C)C(=O)C1Cc2cc(O)ccc2CN1 (stereo partly drawn) | 2 (≈ 2.24 µM) | 8 (≈ 8.97 µM) | 8 |
| CSCC[C@H](NC(=O)N[C@@H](Cc1ccc(O)cc1)C(=O)O)C(=O)N[C@H](C(=O)N/C=C1/C[C@@H](O)[C@H](n2ccc(=O)[nH]c2=O)O1)[C@H](C)N(C)C(=O)C1Cc2cccc(O)c2CN1 (stereo partly drawn) | > 32 | > 64 |  |
| CSCC[C@H](NC(=O)N[C@@H](Cc1ccc(O)cc1)C(=O)O)C(=O)N[C@H](C(=O)N/C=C1/C[C@@H](O)[C@H](n2ccc(=O)[nH]c2=O)O1)[C@H](C)N(C)C(=O)C1Cc2cc(O)ccc2CN1 (stereo partly drawn) | 16 (≈ 18.8 µM) | > 64 |  |
| C[C@@H]([C@H](NC(=O)[C@H](Cc1ccccc1)NC(=O)N[C@@H](Cc1c[nH]c2ccccc12)C(=O)O)C(=O)N/C=C1/C[C@@H](O)[C@H](n2ccc(=O)[nH]c2=O)O1)N(C)C(=O)[C@@H](N)Cc1cccc(O)c1 | 8 (≈ 9.09 µM) | 32 (≈ 36.4 µM) |  |
| CSCC[C@H](NC(=O)N[C@@H](Cc1ccc(O)cc1)C(=O)O)C(=O)N[C@H](C(=O)N/C=C1/C[C@@H](O)[C@H](n2ccc(=O)[nH]c2=O)O1)[C@H](C)N(C)C(=O)[C@@H](N)Cc1cccc(O)c1 | 8 (≈ 9.51 µM) | 8 (≈ 9.51 µM) |  |
| NNC(=O)c1ccncc1 [ISONIAZID] | 0.05 (≈ 0.365 µM) |  |  |
| CO[C@H]1/C=C/O[C@@]2(C)Oc3c(C)c(O)c4c(O)c(c(/C=N/N5CCN(C)CC5)c(O)c4c3C2=O)NC(=O)/C(C)=C\C=C\[C@H](C)[C@H](O)[C@@H](C)[C@@H](O)[C@@H](C)[C@H](OC(C)=O)[C@@H]1C [RIFAMPIN] | 0.12 (≈ 0.146 µM) |  |  |
| CSCCC(NC(=O)NC(Cc1c[nH]c2ccccc12)C(=O)O)C(=O)NC(C(=O)N/C=C1\C[C@@H](O)[C@H](n2ccc(=O)[nH]c2=O)O1)C(C)N(C)C(=O)C(N)Cc1cccc(O)c1 (stereo partly drawn) [SANSANMYCIN A] | 16 (≈ 18.5 µM) | 4 (≈ 4.63 µM) |  |
